# ChEMBL document CHEMBL4052686, “Synthesis and antibacterial activity of 5-methylphenanthridium derivatives as FtsZ inhibitors” (2017)
# Active and inactive are the calls of the source. No cut-off for these calls is given here.
# Experiments:
# Bacillus subtilis [1] = assay: Antibacterial activity against penicillin-susceptible Bacillus subtilis ATCC 9372 incubated for 24 hrs by tube-dilution method; assay type: functional; conditions: ATCC 9372, 24 h
# Outline: (§1)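 MIC by tube dilution per NCCLS; B. subtilis ATCC9372, E. coli ATCC25922, P. aeruginosa ATCC27853 and S. aureus ATCC25923 are penicillin-susceptible strains.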
# Escherichia coli [2] = assay: Antibacterial activity against penicillin-susceptible Escherichia coli ATCC 25922 incubated for 24 hrs by tube-dilution method; assay type: functional; conditions: ATCC 25922, 24 h; outline: as §1
# Pseudomonas aeruginosa [3] = assay: Antibacterial activity against penicillin-susceptible Pseudomonas aeruginosa ATCC 27853 incubated for 24 hrs by tube-dilution method; assay type: functional; conditions: ATCC 27853, 24 h; outline: as §1
# Staphylococcus aureus [4] = assay: Antibacterial activity against penicillin-susceptible Staphylococcus aureus ATCC 25923 incubated for 24 hrs by tube-dilution method; assay type: functional; conditions: ATCC 25923, 24 h; outline: as §1
# Staphylococcus aureus [5] = assay: Antibacterial activity against […] Staphylococcus aureus ATCC 29213 incubated for 24 hrs by tube-dilution method; assay type: functional; conditions: ATCC 29213, 24 h
# Outline: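 Broth tube-dilution MIC run as NCCLS recommends, against the […] S. aureus strain ATCC29213.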
# Staphylococcus aureus [6] = assay: Antibacterial activity against penicillin-resistant Staphylococcus aureus clinical isolates incubated for 24 hrs by tube-dilution method; assay type: functional
# [7] = tested on: Staphylococcus epidermidis; assay: Antibacterial activity against penicillin-resistant Staphylococcus epidermidis clinical isolates incubated for 24 hrs by tube-dilution method; assay type: functional
# Streptococcus pyogenes [8] = assay: Antibacterial activity against penicillin-susceptible Streptococcus pyogenes clinical isolates incubated for 24 hrs by tube-dilution method; assay type: functional
# Streptococcus pyogenes [9] = assay: Antibacterial activity against penicillin-resistant Streptococcus pyogenes clinical isolates incubated for 24 hrs by tube-dilution method; assay type: functional
# Bacillus subtilis [10] = assay: Inhibition of FtsZ in penicillin-susceptible Bacillus subtilis ATCC 9372 assessed as lowest drug concentration causing inhibition of cell division incubated for 5 hrs by phase-contrast light microscopy
# Outline: (§2)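 Cell division inhibition judged from bacterial cell morphology under phase-contrast light microscopy, scored as lowest concentration altering division; penicillin-susceptible strains B. subtilis ATCC9372, E. coli ATCC25922, P. aeruginosa ATCC27853, S. aureus ATCC25923.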
# Escherichia coli [11] = assay: Inhibition of FtsZ in penicillin-susceptible Escherichia coli ATCC 25922 assessed as lowest drug concentration causing inhibition of cell division incubated for 5 hrs by phase-contrast light microscopy; outline: as §2
# Pseudomonas aeruginosa [12] = assay: Inhibition of FtsZ in penicillin-susceptible Pseudomonas aeruginosa ATCC 27853 assessed as lowest drug concentration causing inhibition of cell division incubated for 5 hrs by phase-contrast light microscopy; outline: as §2
# Staphylococcus aureus [13] = assay: Inhibition of FtsZ in penicillin-susceptible Staphylococcus aureus ATCC 25923 assessed as lowest drug concentration causing inhibition of cell division incubated for 5 hrs by phase-contrast light microscopy; outline: as §2
# Sus scrofa = species on record: Sus scrofa; assay: Induction of porcine tubulin polymerisation at 2 times MIC for penicillin-resistant Staphylococcus aureus by fluorescence microscopy
# Outline: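 Polymerisation of mammalian tubulin measured with a commercial tubulin assay kit, read by fluorescence of the kit reporter, with paclitaxel as the positive control for enhanced polymerisation.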
# Streptococcus pyogenes [14] = assay: Potency index, ratio of MIC for oxacillin sodium to MIC for test compound against penicillin-susceptible Streptococcus pyogenes clinical isolates incubated for 24 hrs by tube-dilution method; assay type: functional
# Streptococcus pyogenes [15] = assay: Potency index, ratio of MIC for sanguinarine to MIC for test compound against penicillin-susceptible Streptococcus pyogenes clinical isolates incubated for 24 hrs by tube-dilution method; assay type: functional
# Staphylococcus aureus [16] = assay: Inhibition of FtsZ in penicillin-susceptible Staphylococcus aureus ATCC 25923 assessed as inhibition of cell division at […] incubated for 5 hrs by phase-contrast light microscopy
# Bacillus subtilis [17] = assay: Inhibition of FtsZ in penicillin-susceptible Bacillus subtilis ATCC 9372 assessed as inhibition of cell division at […] incubated for 5 hrs by phase-contrast light microscopy
# Bacillus subtilis [18] = assay: Potency index, ratio of MIC for curcumin to MIC for test compound against penicillin-susceptible Bacillus subtilis ATCC 9372 incubated for 24 hrs by tube-dilution method; assay type: functional
# Bacillus subtilis [19] = assay: Potency index, ratio of MIC for sanguinarine to MIC for test compound against penicillin-susceptible Bacillus subtilis ATCC 9372 incubated for 24 hrs by tube-dilution method; assay type: functional
# Bacillus subtilis [20] = assay: Potency index, ratio of MIC for ciprofloxaxin to MIC for test compound against penicillin-susceptible Bacillus subtilis ATCC 9372 incubated for 24 hrs by tube-dilution method; assay type: functional
# Bacillus subtilis [21] = assay: Potency index, ratio of MIC for oxacillin sodium to MIC for test compound against penicillin-susceptible Bacillus subtilis ATCC 9372 incubated for 24 hrs by tube-dilution method; assay type: functional
smiles,measurement,setting,value
COc1cccc2c3ccccc3c[n+](C)c12.[Cl-],MIC,Bacillus subtilis [1],8 µg/mL
same,MIC,Escherichia coli [2],> 128 µg/mL
same,MIC,Pseudomonas aeruginosa [3],> 128 µg/mL
same,MIC,Staphylococcus aureus [4],> 128 µg/mL
same,MIC,Staphylococcus aureus [5],> 128 µg/mL
same,MIC,Staphylococcus aureus [6],16 µg/mL
same,MIC,[7],128 µg/mL
same,MIC,Streptococcus pyogenes [8],16 µg/mL
same,MIC,Streptococcus pyogenes [9],16 µg/mL
same,MIC,Bacillus subtilis [10],8 µg/mL
same,MIC,Escherichia coli [11],> 128 µg/mL
same,MIC,Pseudomonas aeruginosa [12],> 128 µg/mL
same,MIC,Staphylococcus aureus [13],> 128 µg/mL
same,Activity,Sus scrofa,inactive
COc1ccc2c(c1)c1ccccc1c[n+]2C.[Cl-],MIC,Bacillus subtilis [1],8 µg/mL
same,MIC,Escherichia coli [2],> 128 µg/mL
same,MIC,Pseudomonas aeruginosa [3],> 128 µg/mL
same,MIC,Staphylococcus aureus [4],> 128 µg/mL
same,MIC,Staphylococcus aureus [5],128 µg/mL
same,MIC,Staphylococcus aureus [6],8 µg/mL
same,MIC,[7],64 µg/mL
same,MIC,Streptococcus pyogenes [8],8 µg/mL
same,MIC,Streptococcus pyogenes [9],16 µg/mL
same,MIC,Bacillus subtilis [10],8 µg/mL
same,MIC,Escherichia coli [11],> 128 µg/mL
same,MIC,Pseudomonas aeruginosa [12],> 128 µg/mL
same,MIC,Staphylococcus aureus [13],> 128 µg/mL
same,Activity,Sus scrofa,inactive
C[n+]1cc2ccccc2c2cccc(OC(F)(F)F)c21.[Cl-],MIC,Bacillus subtilis [1],4 µg/mL
same,MIC,Escherichia coli [2],> 128 µg/mL
same,MIC,Pseudomonas aeruginosa [3],> 128 µg/mL
same,MIC,Staphylococcus aureus [4],16 µg/mL
same,MIC,Staphylococcus aureus [5],64 µg/mL
same,MIC,Staphylococcus aureus [6],8 µg/mL
same,MIC,[7],32 µg/mL
same,MIC,Streptococcus pyogenes [8],4 µg/mL
same,MIC,Streptococcus pyogenes [9],8 µg/mL
same,MIC,Bacillus subtilis [10],4 µg/mL
same,Ratio,Streptococcus pyogenes [14],4
same,MIC,Escherichia coli [11],> 128 µg/mL
same,MIC,Pseudomonas aeruginosa [12],> 128 µg/mL
same,Ratio,Streptococcus pyogenes [15],2
same,MIC,Staphylococcus aureus [13],16 µg/mL
same,inhibition,Staphylococcus aureus [16],Active
same,inhibition,Bacillus subtilis [17],Active
same,Ratio,Bacillus subtilis [18],8
same,Ratio,Bacillus subtilis [19],2
same,Ratio,Bacillus subtilis [20],2
same,Ratio,Bacillus subtilis [21],2
same,Activity,Sus scrofa,inactive
CSc1ccc2c(c1)c1ccccc1c[n+]2C.[Cl-],MIC,Bacillus subtilis [1],8 µg/mL
same,MIC,Escherichia coli [2],> 128 µg/mL
same,MIC,Pseudomonas aeruginosa [3],> 128 µg/mL
same,MIC,Staphylococcus aureus [4],128 µg/mL
same,MIC,Staphylococcus aureus [5],> 128 µg/mL
same,MIC,Staphylococcus aureus [6],32 µg/mL
same,MIC,[7],> 128 µg/mL
same,MIC,Streptococcus pyogenes [8],32 µg/mL
same,MIC,Streptococcus pyogenes [9],32 µg/mL
same,MIC,Bacillus subtilis [10],8 µg/mL
same,MIC,Escherichia coli [11],128 µg/mL
same,MIC,Pseudomonas aeruginosa [12],> 128 µg/mL
same,MIC,Staphylococcus aureus [13],128 µg/mL
same,Activity,Sus scrofa,inactive
O=C(O)c1cn(C2CC2)c2cc(N3CCNCC3)c(F)cc2c1=O [CIPROFLOXACIN],MIC,Bacillus subtilis [1],8 µg/mL
same,MIC,Staphylococcus aureus [4],32 µg/mL
same,MIC,Staphylococcus aureus [5],4 µg/mL
C[n+]1cc2c3c(ccc2c2ccc4cc5c(cc4c21)OCO5)OCO3,MIC,Bacillus subtilis [1],8 µg/mL
same,MIC,Escherichia coli [2],> 128 µg/mL
same,MIC,Pseudomonas aeruginosa [3],> 128 µg/mL
same,MIC,Staphylococcus aureus [4],8 µg/mL
same,MIC,Staphylococcus aureus [5],8 µg/mL
same,MIC,Staphylococcus aureus [6],4 µg/mL
same,MIC,[7],64 µg/mL
same,MIC,Streptococcus pyogenes [8],8 µg/mL
same,MIC,Streptococcus pyogenes [9],8 µg/mL
same,MIC,Bacillus subtilis [10],8 µg/mL
same,MIC,Escherichia coli [11],> 128 µg/mL
same,MIC,Pseudomonas aeruginosa [12],> 128 µg/mL
same,MIC,Staphylococcus aureus [13],8 µg/mL
COc1cc(OC)c2c(c1)c1ccccc1c[n+]2C.[Cl-],MIC,Bacillus subtilis [1],4 µg/mL
same,MIC,Escherichia coli [2],> 128 µg/mL
same,MIC,Pseudomonas aeruginosa [3],> 128 µg/mL
same,MIC,Staphylococcus aureus [4],128 µg/mL
same,MIC,Staphylococcus aureus [5],32 µg/mL
same,MIC,Staphylococcus aureus [6],4 µg/mL
same,MIC,[7],64 µg/mL
same,MIC,Streptococcus pyogenes [8],4 µg/mL
same,MIC,Streptococcus pyogenes [9],8 µg/mL
same,MIC,Bacillus subtilis [10],2 µg/mL
same,Ratio,Streptococcus pyogenes [14],4
same,MIC,Escherichia coli [11],> 128 µg/mL
same,MIC,Pseudomonas aeruginosa [12],128 µg/mL
same,Ratio,Streptococcus pyogenes [15],2
same,MIC,Staphylococcus aureus [13],128 µg/mL
same,Ratio,Bacillus subtilis [18],8
same,Ratio,Bacillus subtilis [19],2
same,Ratio,Bacillus subtilis [20],2
same,Ratio,Bacillus subtilis [21],2
same,Activity,Sus scrofa,inactive
C[n+]1cc2ccccc2c2cc(C(C)(C)C)ccc21.[Cl-],MIC,Bacillus subtilis [1],8 µg/mL
same,MIC,Escherichia coli [2],> 128 µg/mL
same,MIC,Pseudomonas aeruginosa [3],> 128 µg/mL
same,MIC,Staphylococcus aureus [4],64 µg/mL
same,MIC,Staphylococcus aureus [5],> 128 µg/mL
same,MIC,Staphylococcus aureus [6],16 µg/mL
same,MIC,[7],128 µg/mL
same,MIC,Streptococcus pyogenes [8],16 µg/mL
same,MIC,Streptococcus pyogenes [9],16 µg/mL
same,MIC,Bacillus subtilis [10],8 µg/mL
same,MIC,Escherichia coli [11],128 µg/mL
same,MIC,Pseudomonas aeruginosa [12],> 128 µg/mL
same,MIC,Staphylococcus aureus [13],64 µg/mL
same,Activity,Sus scrofa,inactive
Cc1ccc2c(c1)c1ccccc1c[n+]2C.[Cl-],MIC,Bacillus subtilis [1],4 µg/mL
same,MIC,Escherichia coli [2],> 128 µg/mL
same,MIC,Pseudomonas aeruginosa [3],> 128 µg/mL
same,MIC,Staphylococcus aureus [4],64 µg/mL
same,MIC,Staphylococcus aureus [5],128 µg/mL
same,MIC,Staphylococcus aureus [6],4 µg/mL
same,MIC,[7],128 µg/mL
same,MIC,Streptococcus pyogenes [8],4 µg/mL
same,MIC,Streptococcus pyogenes [9],8 µg/mL
same,MIC,Bacillus subtilis [10],4 µg/mL
same,Ratio,Streptococcus pyogenes [14],4
same,MIC,Escherichia coli [11],> 128 µg/mL
same,MIC,Pseudomonas aeruginosa [12],> 128 µg/mL
same,Ratio,Streptococcus pyogenes [15],2
same,MIC,Staphylococcus aureus [13],32 µg/mL
same,Ratio,Bacillus subtilis [18],8
same,Ratio,Bacillus subtilis [19],2
same,Ratio,Bacillus subtilis [20],2
same,Ratio,Bacillus subtilis [21],2
same,Activity,Sus scrofa,inactive
